This is an account of results in publication PMC6889220 (ACS chemical neuroscience, 2019).

Read-outs that look alike come from different tables or passages of the source. Bounds are passed on as bounds.

One data set concerns Xenopus laevis tadpoles. In words: Hypnotic activity Xenopus laevis tadpole bioassay. Format: in vivo. To be noted: for EC50: Xenopus laevis. The procedure, abridged: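 Albino tadpoles at stages 45–47, 10 per dish, kept at 21–22 °C. They were exposed for 30 min to graded concentrations of test compound, with or without 10 μM atipamezole, in E3 artificial pond water containing <0.01% (v/v) DMSO. Loss of spontaneous movement was scored. Animals were then moved to fresh pond water and watched for toxicity. Each concentration was run in triplicate and reported as mean ± SEM.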

The next data set deals with albumin. The note with it: cited from earlier work.
Data set [1] deals with human serum albumin (hSA) (Homo sapiens, UniProt P02768). In words: Isothermal titration calorimetry with human serum albumin. Format: binding. In short, it runs like this:
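The calorimeter cell held 20 μM human serum albumin in PBS (150 mM NaCl, 20 mM sodium phosphate, pH 7.4), with ddH2O in the reference cell. The titrant was 0.22 mM test compound, made as a filtered saturated PBS solution with concentration checked by UV absorbance. Injections were spaced 300 s apart at 30 °C. Data were corrected for heats of dilution and fitted to a single set of independent sites. Ka from triplicate runs was averaged.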
In general terms: In ITC the heat of successive injections is recorded.

The next data set has as its target T1, recombinant human α2A -R (Homo sapiens, UniProt P08913).
T1 sequence (P08913 1-465): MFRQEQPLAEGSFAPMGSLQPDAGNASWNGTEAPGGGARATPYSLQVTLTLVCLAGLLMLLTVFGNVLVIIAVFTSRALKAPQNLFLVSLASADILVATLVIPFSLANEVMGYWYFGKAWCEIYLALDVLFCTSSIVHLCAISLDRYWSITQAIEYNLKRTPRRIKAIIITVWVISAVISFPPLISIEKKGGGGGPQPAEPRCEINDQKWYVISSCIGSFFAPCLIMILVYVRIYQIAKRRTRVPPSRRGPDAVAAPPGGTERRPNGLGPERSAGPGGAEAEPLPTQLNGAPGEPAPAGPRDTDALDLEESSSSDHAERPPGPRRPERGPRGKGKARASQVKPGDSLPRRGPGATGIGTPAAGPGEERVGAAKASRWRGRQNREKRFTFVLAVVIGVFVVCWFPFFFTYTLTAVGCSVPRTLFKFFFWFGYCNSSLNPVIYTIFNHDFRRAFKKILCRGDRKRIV
In words: [3H]clonidine radioligand competitive binding assay. To be noted: Kd with the Cheng–Prusoff correction, 15 nM [3H]-clonidine.

Data set [2] deals with T2, human α2A adrenergic receptor (Homo sapiens, UniProt P08913).
T2 sequence (P08913 1-465): T1 sequence (P08913 1-465)
In words: [35S]GTPγS binding assay. To be noted: 1 μM RX 821002 (selective α2 antagonist). Format: biochemical. On the technique in general: GTPγS resists hydrolysis and so accumulates on activated G proteins.

Where [3] appears, read: 0.5 h, read-out: hypnotic EC50 (loss of spontaneous movement).

Sequence of human serum albumin (hSA) (P02768 25-609): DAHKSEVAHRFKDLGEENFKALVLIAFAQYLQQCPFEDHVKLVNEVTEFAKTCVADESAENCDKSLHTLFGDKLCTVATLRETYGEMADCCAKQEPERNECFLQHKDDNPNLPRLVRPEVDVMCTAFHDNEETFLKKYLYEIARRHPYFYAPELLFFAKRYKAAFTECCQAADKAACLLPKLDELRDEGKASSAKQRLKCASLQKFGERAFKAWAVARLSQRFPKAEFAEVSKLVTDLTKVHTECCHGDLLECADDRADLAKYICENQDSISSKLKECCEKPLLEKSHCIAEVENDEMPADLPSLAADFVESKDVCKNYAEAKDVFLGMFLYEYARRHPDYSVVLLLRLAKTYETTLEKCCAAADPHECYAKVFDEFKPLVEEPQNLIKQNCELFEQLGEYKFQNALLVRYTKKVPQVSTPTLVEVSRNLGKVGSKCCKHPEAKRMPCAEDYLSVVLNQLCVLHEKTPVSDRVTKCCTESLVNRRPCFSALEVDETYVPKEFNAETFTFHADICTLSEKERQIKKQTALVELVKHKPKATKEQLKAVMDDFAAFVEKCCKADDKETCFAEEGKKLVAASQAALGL

Turning to `Cc1cccc([C@H](C)c2cnc[nH]2)c1C` [dexmedetomidine, reference compound], the EC50 (commonly the concentration giving half of the maximal effect) is 860 nM in the data set on Xenopus laevis tadpoles (setting [3]) and 800 nM in the data set on Xenopus laevis tadpoles (read-out: behavioral EC50 in Xenopus tadpoles). Moreover, the “fraction bound to albumin in plasma” value in the data set with albumin is on record as above 90%.

`CC(c1cccc(C2(C(F)(F)F)N=N2)c1)c1cnc[nH]1` (stereo not drawn) [azi-medetomidine, 5-(1-(3-(3-(trifluoromethyl)-3H-diazirine-3-yl)phenyl)ethyl)-1H-imidazole]: in the data set with Xenopus laevis tadpoles (setting [3]), the EC50 came to 4650 nM. The “toxicity in Xenopus tadpoles” value with Xenopus laevis tadpoles (observed after transfer to fresh pond water) is on record as “did not display any frank toxicity”. Further, the Kd (in general, the concentration at which binding is half-saturated) was found to be 29 µM in data set [1]; 3.68 nM at recombinant human α2A -R (with UV exposure (350 nm light, 30 min)); 2.1 nM at recombinant human α2A -R (without UV). The “α2A-R activity in the presence of RX 821,002” value in data set [2] is reported as “eliminated all α2A -R activity”.
